The values that follow come from ChEMBL document CHEMBL3244411, “A new warfarin metabolite: structure and function” (J Med Chem, 1978).

Data set [1] relates to Salmonella typhimurium. Briefly: Mutagenicity in Salmonella typhimurium TA1537 by Ames test. The settings on record: salmonella enterica subsp. enterica serovar typhimurium. It counts as toxicity, organism-based.
In a further data set the test system is Liver microsome. Kind of data set: Drug metabolism in rat liver microsomes by LC-UV analysis. Format: ADME. (Microsomes from liver hold many membrane-bound enzymes, among them those of drug oxidation.)
Data set [2] has as its system Rattus norvegicus. Kind of data set: Anticoagulant activity in rat plasma at 100 mg/kg, ip measured after 12 hrs by one-stage clotting assay. Further details: dose 100 mg/kg. It counts as functional, organism-based. In a few lines: (§1)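 Six rats per group given 100 mg/kg ip, as sodium salt in saline or as free acid in corn oil. At 12 h, rats were anesthetized and blood drawn from the posterior vena cava into 3.8% trisodium citrate; plasma was taken at 2000g for 10 min. Clotting measured by one-stage fibrometer assay, and individual factors by a published method. Controls received vehicle or racemic warfarin sodium at 10 mg/kg ip.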

In data set [3] the test system is Rattus norvegicus. Briefly: Effect on fibrinogen level in rat plasma at 100 mg/kg, ip measured after 24 hrs. It counts as functional, organism-based. Set-up: dose 100 mg/kg.
Data set [4] can be described thus: Activity at cytochrome P450 in phenobarbital-induced rat liver microsomes treated with (S)-warfarin at 3 umol measured under acidic conditions by LC-UV analysis in presence of NADPH. Format: ADME. In a few lines:
(§2)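 Male Wistar rat liver microsomes, uninduced or phenobarbital-induced (100 mg/kg/day ip in saline for 3 days, harvested 24 h after the last dose). Per 4.0 mL of 0.01 M TES–0.002 M MgCl2, pH 7.4: (R)- or (S)-warfarin sodium 3.0 × 10^-6 mol, NADP 1.25 µmol, glucose 6-phosphate 62.1 µmol, 8.0 mg protein. Preincubated 1.0 min at 37 °C, started with yeast G6P dehydrogenase (5.0 units), stopped by filtration after 10 min. Products quantified by LC against external standards.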

Data set [5] relates to Salmonella typhimurium. Briefly: Mutagenicity in Salmonella typhimurium TA98 by Ames test in presence of liver microsomes. It counts as toxicity, organism-based. The settings on record: salmonella enterica subsp. enterica serovar typhimurium. (In general: The Ames test detects mutagens through reverse mutation in bacteria.)
Data set [6] is described as follows: Activity at cytochrome P450 in rat liver microsomes treated with (R)-warfarin measured for 10 mins by LC-UV analysis. Format: ADME. The essentials:
(§3)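 Male Wistar rat hepatic microsomes, 8.0 mg protein in 4.0 mL 0.01 M TES-0.002 M MgCl2, pH 7.4. Enantiopure warfarin sodium 1.0 mg (3.0 × 10^-6 mol) with an NADPH-generating system (NADP 1.25 μmol, glucose 6-phosphate 62.1 μmol). Preincubated 1.0 min at 37 °C, started with G6P dehydrogenase 5.0 units, stopped after 10 min by filtration. Metabolites separated and quantified by LC against external standards.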

The subject of data set [7] is Salmonella typhimurium. Kind of data set: Mutagenicity in Salmonella typhimurium TA100 by Ames test. It counts as toxicity, organism-based. Conditions: salmonella enterica subsp. enterica serovar typhimurium.
Data set [8] in a line: Activity at cytochrome P450 in rat liver microsomes treated with (S)-warfarin at 3 umol measured under acidic conditions by LC-UV analysis in presence of NADPH. Format: ADME. The essentials: as §2
Data set [9] has as its system Rattus norvegicus. Kind of data set: Antagonism of intrinsic coagulation factor-9 synthesis in rat plasma at 100 mg/kg, ip measured after 12 hrs. Format: functional, organism-based. Further details: dose 100 mg/kg. The essentials:
as §1

For data set [10], the system named is Salmonella typhimurium. Kind of data set: Mutagenicity in Salmonella typhimurium TA1535 by Ames test. Format: toxicity, organism-based. Conditions: salmonella enterica subsp. enterica serovar typhimurium.
The nature of data set [11]: Activity at cytochrome P450 in PCN-induced rat liver microsomes treated with (R)-warfarin at 0.15 mmol measured under acidic conditions by LC-UV analysis in presence of cumene hydroperoxide. It counts as ADME. The essentials: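 Liver microsomes from PCN-induced rats (100 mg/kg/day ip in corn oil for 3 days), 200 mL at 2.0 mg protein/mL in TES–MgCl2, pH 7.4, with (R)-warfarin sodium 1.5 × 10^-4 mol. Preincubated 5 min at 37 °C with shaking, started with cumene hydroperoxide 1.6 × 10^-4 mol, given a second equal addition at 10 min, stopped at 30 min on ice. Product isolated by preparative C18 LC.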

The nature of data set [12]: Activity at cytochrome P450 in rat liver microsomes treated with (S)-warfarin measured for 10 mins by LC-UV analysis. Format: ADME. In a few lines:
as §3

The subject of data set [13] is Salmonella typhimurium. Briefly: Mutagenicity in Salmonella typhimurium TA98 by Ames test. Conditions: salmonella enterica subsp. enterica serovar typhimurium. Format: toxicity, organism-based.
For data set [14], the system named is Rattus norvegicus. Kind of data set: Antagonism of intrinsic coagulation factor-8 synthesis in rat plasma at 100 mg/kg, ip measured after 12 hrs. It counts as functional, organism-based. Further details: dose 100 mg/kg. The essentials:
as §1

For data set [15], the system named is Rattus norvegicus. Briefly: Antagonism of extrinsic coagulation factor-7 synthesis in rat plasma at 100 mg/kg, ip measured after 12 hrs. Format: functional, organism-based. Further details: dose 100 mg/kg. The essentials:
as §1

Data set [16] relates to Rattus norvegicus. Kind of data set: Antagonism of extrinsic coagulation factor-2 synthesis in rat plasma at 100 mg/kg, ip measured after 12 hrs. It counts as functional, organism-based. Set-up: dose 100 mg/kg. In a few lines:
as §1

The test system of data set [17] is Rattus norvegicus. Kind of data set: Toxicity in ip dosed rat. Format: organism-based. Conditions: in vivo.
Data set [18] has as its system Salmonella typhimurium. Kind of data set: Mutagenicity in Salmonella typhimurium TA1535 by Ames test in presence of liver microsomes. It counts as toxicity, organism-based. The settings on record: salmonella enterica subsp. enterica serovar typhimurium.
The subject of data set [19] is Salmonella typhimurium. Kind of data set: Mutagenicity in Salmonella typhimurium TA100 by Ames test in presence of liver microsomes. Format: toxicity, organism-based. Conditions: salmonella enterica subsp. enterica serovar typhimurium.
Data set [20] has as its system Salmonella typhimurium. Briefly: Mutagenicity in Salmonella typhimurium TA1537 by Ames test in presence of liver microsomes. The settings on record: salmonella enterica subsp. enterica serovar typhimurium. It counts as toxicity, organism-based.
The test system of data set [21] is Rattus norvegicus. Kind of data set: Antagonism of extrinsic coagulation factor-10 synthesis in rat plasma at 100 mg/kg, ip measured after 12 hrs. Format: functional, organism-based. Further details: dose 100 mg/kg. In a few lines: as §1

The source made the active and inactive calls. No cut-off for these calls is given here.

On to `CC(=O)CC(c1ccccc1)c1c(O)c2ccccc2oc1=O` (configuration not stated) [WARFARIN], for which the Activity result in the data set on Salmonella typhimurium [1], in the data set on Salmonella typhimurium [5], in the data set with Salmonella typhimurium [7], with Salmonella typhimurium [10], in the data set with Salmonella typhimurium [13] and in the data set with Rattus norvegicus [17] was “Non-toxic” each time. The Activity result in the data set on Salmonella typhimurium [18], with Salmonella typhimurium [19] and with Salmonella typhimurium [20] was “Non-toxic” each time. Also, the Drug metabolism entry in the data set on Liver microsome was “metabolite_notdetected”; in data set [4] it was “metabolite_detected”; in data set [6] it was “metabolite_detected”; in [8], “metabolite_detected”; in [11], “metabolite_detected”; in [12], “metabolite_detected”. Also, the outcome in the data set on Rattus norvegicus [2] and in the data set on Rattus norvegicus [3] was inactive. The inhibition result in the data set on Rattus norvegicus [9], with Rattus norvegicus [14], with Rattus norvegicus [15], in the data set with Rattus norvegicus [16] and with Rattus norvegicus [21] was “inactive” each time.
